According to ChEMBL document CHEMBL1144418, “Structure-activity relationships of fluorinated lysophosphatidic acid analogues” (J Med Chem, 2005):

Target: T1, Lysophosphatidic acid receptor 3 (Homo sapiens, UniProt Q9UBY5)
T1 sequence (Q9UBY5 whole entry): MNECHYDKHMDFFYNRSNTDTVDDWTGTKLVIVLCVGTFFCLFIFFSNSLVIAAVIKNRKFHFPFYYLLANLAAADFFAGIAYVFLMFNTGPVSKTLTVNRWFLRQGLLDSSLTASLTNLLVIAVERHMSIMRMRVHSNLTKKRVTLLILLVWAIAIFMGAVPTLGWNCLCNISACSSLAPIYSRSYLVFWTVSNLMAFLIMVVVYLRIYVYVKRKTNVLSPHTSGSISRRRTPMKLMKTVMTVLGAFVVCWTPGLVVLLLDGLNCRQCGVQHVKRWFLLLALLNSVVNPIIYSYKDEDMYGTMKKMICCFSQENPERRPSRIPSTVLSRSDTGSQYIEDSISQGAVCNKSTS
Assay: Agonistic activity as increased intracellular calcium level by human LPA3 receptor expressed in Sf9 cells
Format: functional
Method in brief: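 Sf9 insect cells infected with baculovirus encoding human LPA3, harvested 48 h post-infection, washed in MES-buffered saline (pH 6.2, 0.1% fatty acid-free BSA, 10 mM CaCl2), loaded with Fura-2 AM 45 min, resuspended at 10^6 cells/mL; ligand-evoked fluorescence at 27 °C in quartz cuvettes, excitation 340/380 nm, emission 500 nm, recorded before and after ligand addition; EC50 from concentration-response.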

Compound | EC50 [nM]
CCCCCCCC/C=C/CCCCCCCC(=O)OC[C@H](CC(F)P(=O)(O)O)OC (stereo partly drawn) | 20
CCCCCCCCCCCCCCCC(=O)OC[C@H](O)CC(F)P(=O)(O)O (stereo partly drawn) | > 10000
CCCCCCCC/C=C/CCCCCCCC(=O)OC[C@@H](O)CC(F)P(=O)(O)O (stereo partly drawn) | 0.5
CCCCCCCCCCCCCCCC(=O)OC[C@@H](O)CC(F)P(=O)(O)O (stereo partly drawn) | 20
CCCCCCCCCCCCCCCC(=O)O[C@H](COC)CC(F)P(=O)(O)O (stereo partly drawn) | ~10000
CCCCCCCCCCCCCCCC(=O)OC[C@@H](F)COP(=O)(O)O | > 10000
CCCCCCCCCCCCCCCC(=O)OC[C@H](F)COP(=O)(O)O | > 10000
CCCCCCCCCCCCCCCC(=O)OC[C@H](CC(F)P(=O)(O)O)OC (stereo partly drawn) | > 10000
CCCCCCCC/C=C/CCCCCCCC(=O)O[C@H](COC)COP(O)(O)=S | ~5000
CCCCCCCCCCCCCCCC(=O)O[C@H](COP(=O)(O)O)CC(F)F | > 10000
CCCCCCCC/C=C/CCCCCCCC(=O)OC[C@H](O)CC(F)(F)P(=O)(O)O | ~1000
CCCCCCCC/C=C/CCCCCCCC(=O)OC[C@@H](O)CC(F)(F)P(=O)(O)O | 500
CCCCCCCCCCCCCCCC(=O)OC(CF)COP(=O)(O)O (single isomer, unassigned) | ~3000
CCCCCCCCCCCCCCCC(=O)OCC(O)COP(=O)(O)O (stereo not drawn) [PALMITOYL] | > 10000

Continued, values first:

EC50 [nM] | Compound
> 10000 | CCCCCCCC/C=C/CCCCCCCC(=O)O[C@H](COP(=O)(O)O)CC(F)F
> 10000 | CCCCCCCC/C=C/CCCCCCCC(=O)O[C@H](COP(=O)(O)O)C(F)F
> 10000 | CCCCCCCC/C=C/CCCCCCCC(=O)OC[C@@H](F)COP(=O)(O)O
> 10000 | CCCCCCCCCCCCCCCC(=O)O[C@H](COP(=O)(O)O)C(F)F
500 | CCCCCCCC/C=C/CCCCCCCC(=O)OC[C@H](O)CC(F)P(=O)(O)O (stereo partly drawn)
~1000 | CCCCCCCC/C=C/CCCCCCCC(=O)OC[C@H](F)COP(=O)(O)O
5 | CCCCCCCC/C=C/CCCCCCCC(=O)O[C@H](COC)CC(F)P(=O)(O)O (stereo partly drawn)
~10 | CCCCCCCC/C=C/CCCCCCCC(=O)OC(CF)COP(=O)(O)O (single isomer, unassigned; form 1)
~200 | CCCCCCCC/C=C/CCCCCCCC(=O)OC(CF)COP(=O)(O)O (single isomer, unassigned; form 2)
